An excerpt weighted towards active compounds, which were near 1.4% of everything screened.
DDE Tn6 FP inh: disrupts Tn6 cyclic peptide binding to fibrin D-Dimer-E complex. inhibition, % at 8.3 µM. Fibrin DD(E) TRITC-Tn6 fluorescence polarization displacement. 370,000 compounds, 0.21% hits. AID 720509;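 active means inhibition above a per-campaign cutoff: mean of compounds within control limits plus 3 SD, cut at about 15% in these data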
DAGLB inhibitor: diacylglycerol lipase beta (human) inhibition | Q8NCG7 | HEK293T DAGLB membrane lysate, EnzChek fluorogenic substrate | inhibition, % at 5.17 µM | 340,000 compounds, 0.059% hits | AID 504411; in the data active means inhibition above about 34%
Target sequence (Q8NCG7 whole entry, looked up): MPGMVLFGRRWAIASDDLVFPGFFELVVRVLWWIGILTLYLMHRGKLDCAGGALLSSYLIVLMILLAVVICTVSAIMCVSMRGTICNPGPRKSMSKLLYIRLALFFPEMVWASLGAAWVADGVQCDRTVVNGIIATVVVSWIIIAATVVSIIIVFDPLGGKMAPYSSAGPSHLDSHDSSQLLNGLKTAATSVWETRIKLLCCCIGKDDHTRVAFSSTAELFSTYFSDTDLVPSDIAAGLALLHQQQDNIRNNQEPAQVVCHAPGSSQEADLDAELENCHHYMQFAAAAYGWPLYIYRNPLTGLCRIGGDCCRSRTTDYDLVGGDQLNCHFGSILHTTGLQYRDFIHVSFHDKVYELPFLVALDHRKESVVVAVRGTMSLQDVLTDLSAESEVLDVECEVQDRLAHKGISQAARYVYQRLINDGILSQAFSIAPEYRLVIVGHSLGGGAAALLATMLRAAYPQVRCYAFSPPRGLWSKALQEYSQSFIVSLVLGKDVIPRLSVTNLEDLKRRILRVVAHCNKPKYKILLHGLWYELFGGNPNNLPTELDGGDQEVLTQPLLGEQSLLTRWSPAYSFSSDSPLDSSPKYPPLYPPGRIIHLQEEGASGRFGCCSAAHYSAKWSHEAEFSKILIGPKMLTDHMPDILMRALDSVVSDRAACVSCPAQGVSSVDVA
MT1-MMP act inh: MT1-MMP (human) activation inhibition; HT1080 RFP-PRO-GFP cells, GFP/RFP ratio fluorescence, overnight; percent of plate control window, DMSO zero; GFP/RFP ratio change, % at 20 µM; 360,000 compounds, 0.061% hits;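 active means GFP/RFP ratio change of at least 30% with cell ATP level not reduced by more than half and red fluorescence within 50% of control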
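Assay system – RFP-PRO-GFP reporter HT1080 cells · Compound dosing – single dose of 20 µM compound, 1% DMSO final · Incubation – overnight compound exposure at 37 °C · Measure – GFP/RFP fluorescence ratio · Benchmarks – DMSO wells and RFP-L50D-GFP cells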
Cardio protect: modulators protecting cardiomyocytes from myocardial damage | H9c2 cardiomyocytes, H2O2 injury protection, ATPLite, 2 h | 360,000 compounds, 0.63% hits | protection from H2O2 cell death, % at 20 µM;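 active means compounds giving at least 50% protection of heart cells from peroxide-induced death in the single-dose screen, raw or plate-pattern-corrected value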
TAG inh: inhibitors of triacylglycerol accumulation; H9c2 cells, Nile Red lipid (TAG) fluorescence; cells loaded with 200 µM oleic acid; inhibition, % at 12.5 µM; 230,000 compounds, 0.66% hits; AID 651582;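 active means pattern-corrected inhibition of lipid staining of at least 50% with the nuclear-stain viability signal not falling by more than 50%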
DDE Tn7 FP inh: disrupts Tn7 cyclic peptide binding to fibrin D-Dimer-E complex; 370,000 compounds, 0.13% hits; FP displacement of FITC-Tn7 peptide from fibrin DD(E); 0% = median of compound wells per plate; inhibition, % at 8.3 µM;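 active means inhibition above the mean of compounds falling within the control limits plus 3 SD of them, cut at about 14% in these data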
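Assay system: Fibrin-DD(E) protein isolated from polymerized human fibrin clots; read-out basis: percent inhibition; medium: Tris/NaCl/CaCl2 buffer, pH 7.8; signal: FP measurement; incubation: 10 min plus 3 h, room temperature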
A number is an active result; n = inactive; x = not tested or not shown.

SMILES | DDE Tn6 FP inh | DAGLB inhibitor | MT1-MMP act inh | Cardio protect | TAG inh | DDE Tn7 FP inh
O=[N+]([O-])c1ccc(-c2nc(C(Cl)Cl)c3ccccc3n2)cc1 | n | n | n | n | 112 | n
O=C(CCc1ccccc1)N[C@H]1/C(=N/O)CCC[C@]12C(=O)N(Cc1ccccc1)c1ccccc12 | n | x | x | x | x | n
CC(/C=N/NC(=O)c1ccncc1)=C\c1ccccc1 | n | n | n | n | x | n
O=c1c2ccccc2oc2nc(-c3ccco3)n(Cc3ccccc3)c(=O)c12 | n | n | n | 63 | n | n
C[n+]1ccc(/C=C/c2ccccc2O)c2ccccc21 | n | n | n | n | n | n
CC(C)(C)C(=O)OC12CCCN(C1)/C(=C/c1cccnc1)C2 (centres undefined) | n | x | x | x | x | n
CCCCSc1nc(C)cc(SCC(=O)N/N=C/c2cccc(OC)c2O)n1 | n | n | n | 52 | n | n
CCOc1ccccc1CNc1ccc(O)cc1 | n | n | n | n | n | n
COc1cc(C=NO)nc(-c2ccccn2)c1 | n | n | n | 55.6 | n | n
Cc1nc2ccccc2c2oc(C(=O)Nc3ccc4c(c3)OCCO4)cc12 | n | n | n | 100 | n | n
CCCCCC/C=N/Nc1nnc(Cc2ccc(OC)c(OC)c2)c(=O)[nH]1 | n | n | n | n | x | n
O=C1N[C@H](Cc2ccccc2)COC(=O)[C@@H](Cc2ccc(F)cc2)C/C=C\C[C@H]1CC(=O)N(CCO)Cc1ccccc1 | n | n | n | 58 | n | n
Brc1ccc(C2=Nn3c(nnc3-c3cccnc3)SC2)s1 | x | n | n | n | n | x
CC(C)CNC(=O)C1(C)CCCN1C(=O)c1cccnc1 (centres undefined) | n | x | n | n | n | n
O=C(C[C@H]1C/C=C/CC[C@H](Cc2ccc(F)cc2)C(=O)O[C@H](c2ccccc2)CNC1=O)NCCO | n | n | n | n | n | n
Cc1cc(C)cc(NC(=O)C2(C(=O)C3CC3)CC(c3ccccc3C(F)(F)F)=NO2)c1 (centres undefined) | n | x | x | x | x | n
COc1ccccc1-c1nc2c(c(SCC(=O)N3CCCCC3)n1)Cc1c(CO)cnc(C)c1O2 | n | n | n | n | x | n
CCn1nc(C(=O)Nc2nc(-c3ccccn3)cs2)c2ccccc2c1=O | n | n | n | 79 | n | n
CCC1CCCCN1S(=O)(=O)c1ccc(NC(=O)c2cccnc2)cc1 (centres undefined) | n | n | n | n | n | n
Cn1c(=O)c2c(nc(Br)n2Cc2ccc3ccccc3c2)n(C)c1=O | n | n | n | 87.0 | x | n
Cn1c(=O)c2c(nc(NCc3ccc4c(c3)OCO4)n2C)n(C)c1=O | n | n | n | 52.6 | x | n
CC(C)(C)OC(=O)C[C@H]1C/C=C\C[C@@H](CC(=O)N[C@@H](CO)Cc2ccccc2)C(=O)NC[C@@H](c2ccccc2)OC1=O | n | n | n | n | n | n
CN1C/C(=C/c2ccccc2[N+](=O)[O-])C(=O)/C(=C\c2ccccc2[N+](=O)[O-])C1 | n | n | n | n | 69 | n
CCN(CC)CCn1c2c(c(SCC(=O)Nc3cccc(C(C)=O)c3)nc1=O)CCCC2 | n | n | n | 75 | n | n
Cc1ccc(C(=O)c2ccc(C)cc2)cc1 | n | n | n | n | n | n
SMILES | DDE Tn6 FP inh | DAGLB inhibitor | MT1-MMP act inh | Cardio protect | TAG inh | DDE Tn7 FP inh
O=C(N/N=C/c1ccc(N2CCOCC2)s1)c1ccc(O)cc1 | n | n | n | n | n | n
CCCC(=O)N(c1ccc2oc(=O)sc2c1)S(=O)(=O)c1ccccc1 | n | n | n | 56 | n | n
Oc1c(C(Nc2ccccn2)c2ccccn2)ccc2cccnc12 (centres undefined) | n | n | n | n | n | n
Cc1ccc(NC(=O)C2CCCN(S(=O)(=O)c3cccc4nonc34)C2)cc1 (centres undefined) | n | n | n | n | x | n
O=C(CSc1nnc(-c2ccccc2)n1-c1ccccc1)Nc1ccccc1-c1ccccc1 | n | x | x | x | x | n
O=c1[nH]c(-c2cccnc2)nc2ccccc12 | n | n | n | 47 | n | n
COc1cc(OC)c2cc(C(=O)N/N=C/c3ccccc3O)[nH]c2c1 | n | n | n | 57 | x | n
C=CCn1cnc2c(c1=O)c1nc3ccccc3nc1n2/N=C/c1ccccn1 | n | n | n | 97.8 | x | n
CCCC(=O)N1CCOCC1c1cc(C(=O)NCc2ccccc2)no1 (centres undefined) | n | x | n | n | n | n

Screens deposited in PubChem by several laboratories.
